From ChEMBL document CHEMBL3877254, “Tetracyclic indolines as a novel class of β-lactam-selective resistance-modifying agent for MRSA” (Eur J Med Chem, 2017) come the findings set out here.

Values after ≈ are worked out from the molar mass of the structure shown.

For series [1], the system named is Staphylococcus aureus. Put plainly: Potentiation of cefazolin-induced antibacterial activity against methicillin-resistant Staphylococcus aureus ATCC BAA-44 assessed as compound concentration required in combination with cefazolin to return MRSA sensitive concentration below 8 ug/ml after overnight incubation. It counts as functional. An outline of the steps:
(§1)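 Antibiotic held at fixed final level in MHB (amoxicillin/clavulanic acid 4/2 μg/mL; cefazolin 8 μg/mL); test compound (10 mg/mL DMSO stock) 2-fold serially diluted from 64 μg/mL top; final inoculum OD600 0.001; overnight at 37 °C with shaking; MRC = lowest compound concentration with no visible growth.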

Series [2] relates to Staphylococcus aureus. Put plainly: Potentiation of amoxicillin/clavulanic acid-induced antibacterial activity against methicillin-resistant Staphylococcus aureus NRS100 assessed as compound concentration required in combination with amoxicillin/clavulanic acid to return MRSA sensitive concentration below 4 ug/ml after overnight incubation. It counts as functional. An outline of the steps: as §1

For series [3], the system named is Staphylococcus aureus. The series is described as follows: Antibacterial activity against methicillin-resistant Staphylococcus aureus NRS100 after 18 hrs by broth microdilution method. On the technique in general: Dilution methods test growth across graded concentrations, often in twofold steps.
The nature of series [4]: Cytotoxicity against human HeLa cells after 24 hrs by CellTiter-Glo luminescent cell viability assay. In kind it is toxicity, cell-based. Put shortly: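 HeLa cells seeded at 20 000 cells/well in DMEM with 10% FCS and 1% penicillin/streptomycin, grown 16 h at 37 °C in 5% CO2. Medium then replaced and compounds added in DMSO (1 μL per 100 μL), final 0.5–32 μg/mL, triplicate. After 24 h at 37 °C, plates equilibrated to room temperature and CellTiter-Glo luminescence read.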

What is called GI50 is the concentration giving 50% growth inhibition. A lower GI50 goes with greater sensitivity of the cells. Take `C=C1CCCC[C@@]23N(CC)CC[C@@]12c1c(C)cc(C)cc1N3C`: the MRC stood at 8 µg/mL in the series with Staphylococcus aureus [1] and 32 µg/mL in the series on Staphylococcus aureus [2]. This molecule also gave an MIC in the series on Staphylococcus aureus [3] of over 64 µg/mL. The molecule further gave a GI50 at 24 h in series [4] of 18 µg/mL (≈ 58 µM).
With `C=C1CCCC[C@@]23N(C(=O)OCc4ccccc4)CC[C@@]12c1c(C)cc(C)cc1N3C`, the results for the MRC with Staphylococcus aureus [1] and in the series on Staphylococcus aureus [2] were over 64 µg/mL and 64 µg/mL, respectively. In addition, the MIC with Staphylococcus aureus [3] was over 64 µg/mL. In series [4], this molecule returned a GI50 at 24 h of over 64 µg/mL.
`C=C1CCCC[C@]23Nc4cc(C)cc(C)c4[C@]12CCN3C(=O)OC`: the MRC in the series with Staphylococcus aureus [1] came out at 4 µg/mL; with Staphylococcus aureus [2] it was 8 µg/mL. In the series on Staphylococcus aureus [3], this molecule yielded an MIC of over 64 µg/mL. This molecule also came in with a GI50 at 24 h in series [4] of 28 µg/mL (≈ 85.8 µM).
On to `C=C1CCCC[C@@]23N(C(=O)CCC(=O)O)CC[C@@]12c1c(C)cc(C)cc1N3C`, for which the MRC in the series with Staphylococcus aureus [1] and in the series on Staphylococcus aureus [2] was over 64 µg/mL throughout. In the series on Staphylococcus aureus [3], this molecule had an MIC of over 64 µg/mL. For the same molecule, the GI50 at 24 h in series [4] is over 64 µg/mL.
For `C=C1CCCC[C@@]23N(C(=O)C(F)(F)F)CC[C@@]12c1c(C)cc(C)cc1N3C`, the MRC in the series with Staphylococcus aureus [1] and in the series on Staphylococcus aureus [2] was over 64 µg/mL in each case. The MIC in the series with Staphylococcus aureus [3] is over 64 µg/mL. The molecule further gave a GI50 at 24 h in series [4] of over 64 µg/mL.
Regarding `C=C1CCC[C@@]23N(C(=O)OC)CC[C@@]12c1c(C)cc(C)cc1N3C`, the MRC in the series with Staphylococcus aureus [1] stood at 16 µg/mL; in the series on Staphylococcus aureus [2], 8 µg/mL. In the series on Staphylococcus aureus [3], this molecule had an MIC of over 64 µg/mL. In addition, growth in series [4] was halved (GI50 at 24 h) at 40 µg/mL (≈ 123 µM).
As for `C=C1CCCC[C@@]23N(C(C)=O)CC[C@@]12c1c(C)cc(C)cc1N3C`, the MRC in the series on Staphylococcus aureus [1] and in the series on Staphylococcus aureus [2] was 32 µg/mL throughout. The molecule also registered an MIC with Staphylococcus aureus [3] of over 64 µg/mL. For the same molecule, growth in series [4] was halved (GI50 at 24 h) at 15 µg/mL (≈ 46.2 µM).
Regarding `C#CCN1c2cc(C)cc(C)c2[C@@]23CCN(C(=O)OC)[C@@]12CCCCC3=C`, the MRC in the series with Staphylococcus aureus [1] and in the series with Staphylococcus aureus [2] was 64 µg/mL each time. For the same molecule, in the series on Staphylococcus aureus [3], the MIC was over 64 µg/mL. In series [4], this molecule displayed a GI50 at 24 h of 17 µg/mL (≈ 46.6 µM).
With `C=C1CCCC[C@@]23N(C(=O)OC)CC[C@@]12c1ccccc1N3C`, the MRC with Staphylococcus aureus [1] and with Staphylococcus aureus [2] was over 64 µg/mL in each case. The molecule also gave an MIC in the series with Staphylococcus aureus [3] of over 64 µg/mL. Further, the 50% growth inhibitory concentration (GI50) at 24 h in series [4] turned out to be 30 µg/mL (≈ 96 µM).
Regarding `C=C1CCC[C@@]23N(C(=O)OCC)CC[C@@]12c1cc(C)ccc1N3C`, the MRC in the series on Staphylococcus aureus [1] is 64 µg/mL; with Staphylococcus aureus [2] it was 32 µg/mL. For the same molecule, the MIC against Staphylococcus aureus [3] is over 64 µg/mL. The same molecule showed a GI50 at 24 h in series [4] of 43 µg/mL (≈ 132 µM).
Regarding `C=C1CCCC[C@@]23N(C(=O)NCc4ccccc4)CC[C@@]12c1c(C)cc(C)cc1N3C`, the MRC with Staphylococcus aureus [1] and in the series with Staphylococcus aureus [2] was over 64 µg/mL each time. In the series with Staphylococcus aureus [3], this molecule yielded an MIC of over 64 µg/mL. In addition, the GI50 at 24 h in series [4] is over 64 µg/mL.
Take `C=C1CCCC[C@@]23N(C(=O)OC)CC[C@@]12c1c(C)cc(C)cc1N3CC`: the MRC in the series on Staphylococcus aureus [1] is 2 µg/mL; with Staphylococcus aureus [2] it was 4 µg/mL. The molecule further showed an MIC in the series on Staphylococcus aureus [3] of over 64 µg/mL. In series [4], this molecule had a concentration for 50% growth inhibition (GI50) at 24 h of 30 µg/mL (≈ 84.6 µM).
As to `C=C1CCCC[C@]23N(C)c4cc(C)cc(C)c4[C@]12CCN3S(=O)(=O)c1ccc(Cl)cc1`, the MRC in the series on Staphylococcus aureus [1] and in the series with Staphylococcus aureus [2] was over 64 µg/mL in each case. The same molecule showed an MIC in the series with Staphylococcus aureus [3] of over 64 µg/mL. Moreover, in series [4], the GI50 at 24 h was over 64 µg/mL.
For the molecule `C=C1CCC[C@@]23N(C(=O)OCC)CC[C@@]12c1cc(Cl)ccc1N3C`, the MRC in the series with Staphylococcus aureus [1] was 16 µg/mL; in the series on Staphylococcus aureus [2], 8 µg/mL. The molecule further returned an MIC with Staphylococcus aureus [3] of over 64 µg/mL. In series [4], this molecule displayed a GI50 at 24 h of 41 µg/mL (≈ 118 µM).
Taken in the same sequence, the figures for `C=C1CCCC[C@@]23N(C(=O)OCC)CC[C@@]12c1cc(F)c(OC)cc1N3C` were over 64 µg/mL, over 64 µg/mL, over 64 µg/mL and over 64 µg/mL.
The matching figures for `C=C1CCCC[C@@]23N(C(=O)OC(C)(C)C)CC[C@@]12c1c(C)cc(C)cc1N3C`: 8 µg/mL, 4 µg/mL, over 64 µg/mL and 47 µg/mL (≈ 123 µM).
Take `C=C1CCCC[C@@]23N(C(=O)OCC)CC[C@@]12c1cc(F)ccc1N3C`: the MRC in the series on Staphylococcus aureus [1] and in the series on Staphylococcus aureus [2] was over 64 µg/mL throughout. The same molecule registered an MIC against Staphylococcus aureus [3] of over 64 µg/mL. In series [4], this molecule yielded a 50% growth inhibitory concentration (GI50) at 24 h of over 64 µg/mL.
Turning to `C=C1CCCC[C@@]23N(C)CC[C@@]12c1c(C)cc(C)cc1N3C`, the MRC worked out at 8 µg/mL with Staphylococcus aureus [1] and 16 µg/mL in the series on Staphylococcus aureus [2]. This molecule also registered an MIC against Staphylococcus aureus [3] of over 64 µg/mL. For the same molecule, in series [4], growth was halved (GI50 at 24 h) at 20 µg/mL (≈ 67.5 µM).
`C=C1CCC[C@@]23N(C(=O)OC)CC[C@@]12c1cc(Cl)ccc1N3C`: the MRC with Staphylococcus aureus [1] is 16 µg/mL; in the series on Staphylococcus aureus [2], 8 µg/mL. Moreover, the MIC with Staphylococcus aureus [3] was over 64 µg/mL. This molecule gave a GI50 at 24 h in series [4] of 41 µg/mL (≈ 123 µM).
As for `C=C1CCCC[C@@]23N(C(=N)N)CC[C@@]12c1c(C)cc(C)cc1N3C`, the MRC is 16 µg/mL in the series on Staphylococcus aureus [1] and 32 µg/mL in the series on Staphylococcus aureus [2]. Besides, the MIC in the series with Staphylococcus aureus [3] was over 64 µg/mL. Moreover, the GI50 at 24 h in series [4] turned out to be 19 µg/mL (≈ 58.6 µM).
Consider `C=C1CCCC[C@@]23N(C(N)=O)CC[C@@]12c1c(C)cc(C)cc1N3C`, for which the MRC in the series on Staphylococcus aureus [1] and in the series on Staphylococcus aureus [2] was 64 µg/mL throughout. The MIC in the series with Staphylococcus aureus [3] is over 64 µg/mL. The molecule also registered a GI50 at 24 h in series [4] of 19 µg/mL (≈ 58.4 µM).
Take `C=C1CCCC[C@@]23NCC[C@@]12c1c(C)cc(C)cc1N3C`: the MRC with Staphylococcus aureus [1] worked out at 32 µg/mL; with Staphylococcus aureus [2] it was 64 µg/mL. The MIC in the series on Staphylococcus aureus [3] is over 64 µg/mL. Also, the GI50 at 24 h in series [4] turned out to be 26 µg/mL (≈ 92.1 µM).
Taken in the same sequence, the figures for `C=C1CCCC[C@@]23N(C(=O)OC)CC[C@@]12c1cc(Cl)ccc1N3C` were 8 µg/mL, 4 µg/mL, over 64 µg/mL and 53 µg/mL (≈ 153 µM).
Taken in the same sequence, the figures for `C=C1CCCC[C@@]23N(C(=O)NCC)CC[C@@]12c1c(C)cc(C)cc1N3C` were over 64 µg/mL, over 64 µg/mL, over 64 µg/mL and 51 µg/mL (≈ 144 µM).
Turning to `C=C1CCC[C@@]23N(C(=O)OC)CC[C@@]12c1cc(C)ccc1N3C`, the MRC in the series with Staphylococcus aureus [1] and in the series on Staphylococcus aureus [2] was 16 µg/mL each time. This molecule registered an MIC in the series with Staphylococcus aureus [3] of over 64 µg/mL. In series [4], this molecule registered a GI50 at 24 h of 15 µg/mL (≈ 48 µM).
Turning to `C=C1CCCC[C@@]23N(C(=O)OC)CC[C@@]12c1cc(C)ccc1N3C`, the results for the MRC in the series with Staphylococcus aureus [1] and with Staphylococcus aureus [2] were 8 µg/mL and 4 µg/mL, respectively. The MIC in the series with Staphylococcus aureus [3] was over 64 µg/mL. In series [4], this molecule gave a GI50 at 24 h of 27 µg/mL (≈ 82.7 µM).
